Compound activity from PubChem.
HTR2A ag: mouse HTR2A agonism via beta-arrestin recruitment | CHO-K1 mHTR2A beta-arrestin complementation, luminescence; percent of 30 µM serotonin response | activation, % at 7.6 µM | 360,000 compounds, 0.66% hits;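 active = activation above a run cutoff, the mean activation of all tested compounds plus 3 SD, cut at about 14% in these data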;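 also: 0% = plate median of compound wells and 100% = 30 µM serotonin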
B2AR ag: human beta-2 adrenergic receptor agonism by FAP. 340,000 compounds, 0.43% hits. P07550. response, % (no concentration beside the values). Am2.2-beta2AR cells, FAP receptor internalization, flow cytometry;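 active = response above a set limit, near 3 SD of response in nonfluorescent compounds, cut at about 42% in these data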
MC4R barr agon: agonists of human melanocortin 4 receptor (MC4R) beta-arrestin | U2OS MC4R beta-arrestin complementation, luminescence; percent of melanotan II response, DMSO zero | activation, % at 8.9 µM | 360,000 compounds, 0.98% hits;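 active = activation above a per-plate cutoff, the mean activation of sample wells on that plate plus 3 SD, cut at about 8% in these data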
Target sequence (P32245 whole entry, looked up): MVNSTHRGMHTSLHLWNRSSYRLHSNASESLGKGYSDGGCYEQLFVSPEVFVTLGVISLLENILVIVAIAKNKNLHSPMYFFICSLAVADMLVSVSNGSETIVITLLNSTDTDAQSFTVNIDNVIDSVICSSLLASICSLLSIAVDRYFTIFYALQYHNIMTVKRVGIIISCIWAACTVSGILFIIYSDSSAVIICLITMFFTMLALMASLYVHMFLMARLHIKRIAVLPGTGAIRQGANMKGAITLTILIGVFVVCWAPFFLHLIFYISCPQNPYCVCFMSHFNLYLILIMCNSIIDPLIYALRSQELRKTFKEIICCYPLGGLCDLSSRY
TAAR1 antagonist: human TAAR1 antagonism; Q96RJ0; CHO RD-HGA16 TAAR1, Fluo-8 calcium fluorescence, antagonist; inhibition, % at 3 µM; 360,000 compounds, 1.5% hits;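 active = inhibition above a per-plate cutoff, the mean inhibition of test compounds on that plate plus 3 SD, cut at about 49% in these data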;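 also: 0% = DMSO plus EC80 beta-PEA response and 100% = DMSO alone without agonist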
Target sequence (Q96RJ0 whole entry, looked up): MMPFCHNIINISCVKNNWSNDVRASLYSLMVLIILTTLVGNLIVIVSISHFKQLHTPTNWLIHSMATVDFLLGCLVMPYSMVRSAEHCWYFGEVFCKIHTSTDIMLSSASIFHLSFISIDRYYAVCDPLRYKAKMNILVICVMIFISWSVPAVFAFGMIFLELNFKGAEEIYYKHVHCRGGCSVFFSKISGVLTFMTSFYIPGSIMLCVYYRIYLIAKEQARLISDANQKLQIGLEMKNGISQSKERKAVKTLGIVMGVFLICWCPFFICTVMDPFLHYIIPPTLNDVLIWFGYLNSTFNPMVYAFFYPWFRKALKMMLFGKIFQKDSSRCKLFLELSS
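Test system: RD-HGA16 CHO cells with stable hTAAR1 and Gα16 / Probe or stimulus: EC80 β-phenethylamine stimulus / Times: seeding 17-24 h prior, 75-min 37 °C, 30-min RT dye loading / Detection: Fluo-8 calcium-sensitive fluorescence / Read-out basis: % inhibition scaled between DMSO and EC80 PEA controls / Repeats: singlicate, one well per test compound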
TAAR1 ag: human TAAR1 agonism. Q96RJ0. 360,000 compounds, 0.99% hits. AID 624467. activation, % at 3 µM. CHO RD-HGA16 TAAR1, Fluo-8 calcium fluorescence; vehicle wells 0%, saturating PEA agonist 100%;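 active = activation above the mean activation of all test compounds in the run plus 3 SD, cut at about 38% in these data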
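Signal – calcium-sensitive Fluo-8 signal, excitation 470-495, emission 515-575 nm · System – RD-HGA16 (CHO) cells co-expressing Gα16 and hTAAR1 · Incubation – 17-24 h seeding, 75 min 37 °C dye, 30 min RT · Compound dosing – 3 µM single concentration · Repeats – no replicates (n 1)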
MC4R antag cAMP: human MC4R antagonism in cAMP assay; 360,000 compounds, 0.48% hits; P32245; MC4R-expressing cells, MTII-stimulated cAMP, LANCE TR-FRET; inhibition, % at 6.5 µM; AID 540295;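 active = inhibition above its plate's cutoff, the mean of tested wells on that plate plus 3 SD, cut at about 29% in these data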;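 also: 0% = Melanotan II alone and 100% = Melanotan II plus saturating MCL0020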
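System: U2OS-MC4R stable cell line; Technique: Eu-cAMP/anti-cAMP TR-FRET, emission 671 nm; Repeats: single well per compound; Also added: Melanotan II; Dosing: one concentration, 6.5 µM nominal; Schedule: 30-min compound, 1-h challenge, 1-h detection, room temperature.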
MC4R barr conf: human MC4R beta-arrestin agonism confirmation; shares compounds with MC4R barr agon; U2OS MC4R beta-arrestin recruitment, luminescence; scaled DMSO 0%, Melanotan II 100%; activation, % at 8.9 µM; 2,400 compounds, 31% hits; AID 602192;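 active = mean activation across replicates above the hit cutoff set in the earlier primary screen, cut at about 8% in these data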
MOR-DOR barr ag: counter-screen for MC4R agonists: agonists of mu-delta opioid heterodimer; activation, % at 9.2 µM; 2,400 compounds, 5.8% hits; shares compounds with MC4R barr agon; U2OS PathHunter beta-arrestin, beta-gal luminescence; percent of deltorphin B response, DMSO zero;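 active = mean activation across replicates exceeds the hit threshold derived in the earlier primary screen, cut at about 18% in these data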;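 also: 100% = deltorphin B at 0.9 µM final and 0% = DMSO alone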
Numbers without * were called inactive; / = no result given. Rows were chosen to be rich in hits. Some 4.3% of all compounds tested hit in one or more screens of this group.

SMILES	HTR2A ag	B2AR ag	MC4R barr agon	TAAR1 antagonist	TAAR1 ag	MC4R antag cAMP	MC4R barr conf	MOR-DOR barr ag
COc1ccc(Nc2nc(-c3ccncc3)nc3ccccc23)cc1	4	-3	19*	27	3	19	2	9
COc1ccc(C(=O)NCC(=O)N=Nc2c(O)n(Cc3ccccc3)c3ccccc23)cc1OC	2	-13	0	2	3	14	/	/
Cc1occc1C(=O)Nc1nnc(-c2cccs2)s1	8	-11	13*	-1	4	9	4	10
CN(C)C(=O)c1cccc(-c2cnc3c(NC=O)cc(-c4ccccc4F)cn23)c1	-1	/	9.8*	0	6	-21	11*	1
C=CCn1c(SCC(=O)OCC)nc2cc(C(=O)NCc3ccco3)ccc2c1=O	1	5	-1	14	8	-5	/	/
CCCCCCCCCCCCCCCCn1cc[n+](C)c1	-6	8	15*	41	27	16	30*	8
CCn1cc(C(=O)NC(=S)Nc2ccccc2Br)cn1	-3	-4	-4	3	2	-2	/	/
Cc1ccc(C2=Nc3ccccc3N=C(c3ccco3)C2)c(O)c1	0	-8	17*	-2	12	7	4	3
COc1cc(NC(=O)c2ccc3c(c2)OCO3)c2ncccc2c1	5	5	10*	6	7	8	2	1
O=C(CSc1ccccc1F)NC(=O)c1ccc(Cl)cc1	1	0	10*	5	14	4	5	2
Cc1cc(OCC(=O)OCC(=O)N2CC(C)CC(C)C2)ccc1Cl (centres undefined)	6	-1	-2	13	1	7	/	/
Cc1ccc(NC(=O)Cn2c(O)c(N=NC(=O)c3cc4ccccc4cc3O)c3ccccc32)cc1	1	-3	12*	13	4	3	8	41*
O=C(NCCCCCCNC(=O)OCc1ccccc1)OCc1ccccc1	-3	-5	4	12	10	2	/	/
COc1ccc(-c2cnc3c(NC=O)cc(-c4ccccc4)cn23)cc1OC	-3	/	27*	-7	0	-35	8	5
COc1cccc(C(=O)/C=C/Nc2ccc(NC(C)=O)cc2)c1	-4	-3	-1	8	5	-4	/	/
C=CCn1c(-c2ccccc2)cc(SC)c(C#N)c1=O	-10	-7	12*	-11	8	-4	0	3
Cc1ccc(S(=O)(=O)NC(CC(C)C)C(=O)N2CCN(C/C=C/c3ccccc3)CC2)cc1 (centres undefined)	-10	-2	0	6	0	3	/	/
Cc1ccc(NC(=O)c2ccc(NCc3ccco3)c([N+](=O)[O-])c2)cc1Cl	-1	-2	11*	6	0	3	25*	26*
C=CCn1c(COc2cc(C)ccc2C(C)C)nnc1SCC(=O)c1c(N)n(C)c(=O)n(C)c1=O	3	4	9.7*	1	8	7	3	4
Clc1ccc(OCc2nn3c(-c4ccco4)nnc3s2)c(Cl)c1	0	-13	21*	-6	8	0	1	7
CCOc1ccc(NC(=S)NC(=O)/C=C/c2ccc(OC)c(OC)c2)c([N+](=O)[O-])c1	1	/	17*	5	6	-2	12*	9
Nc1c2nc(-c3ccccc3)[nH]c(=O)c2nc(=O)n1-c1ccccc1	-3	-3	15*	-19	0	13	6	7
S=c1[nH]nc(C2CC2c2ccc(Cl)cc2)n1-c1ccc(Cl)cc1 (centres undefined)	9	17	11*	5	11	1	4	7
Cc1cc(NC(=O)CSc2nc3c(c(=O)n(C)c(=O)n3C)n2C(C)C)no1	-4	-3	16*	2	0	-26	0	2
O=C(CNSc1ccc([N+](=O)[O-])cc1[N+](=O)[O-])OCc1ccccc1	/	/	/	5	0	/	/	/
SMILES	HTR2A ag	B2AR ag	MC4R barr agon	TAAR1 antagonist	TAAR1 ag	MC4R antag cAMP	MC4R barr conf	MOR-DOR barr ag
COCCOC(=O)c1c(C)nc(SCC(=O)Nc2ccc(C)cc2)c(C#N)c1-c1ccco1	3	7	0	10	5	-3	/	/
OCc1ccc(-c2cccc3nccn23)cc1	-3	/	1	0	0	14	/	/
C[C@H](NC(=O)[C@@H]1CCCN1C(=O)[C@@H]1CCCN1C(=O)c1cccc(Cl)c1)c1ccccc1	-1	/	/	1	0	/	/	/
CCc1ccc(NC(=O)CSc2nnc(-c3n[nH]c4ccccc34)n2-c2ccccc2)cc1	-5	-9	10*	40	5	4	5	9
Cc1cc(C(C)(C)C)cc(C)c1Cn1c2[n+](c3ccc(C(F)(F)F)cc31)CCCCC2	2	1	17*	-27	3	2	15*	7
CCOc1ccc(-c2nnc(-c3ccc(OC)cc3)o2)cc1	-3	11	31*	6	6	4	1	5
CCCCCCCCn1ccc(=N)cc1	2	7	1	7	0	-3	/	/
CC(OC(=O)c1ccc(Cl)c(S(N)(=O)=O)c1)C(=O)NCc1ccc2c(c1)OCO2 (centres undefined)	-1	4	2	-8	2	14	/	/
Cc1cc2c(nc1C)CCCN2S(=O)(=O)c1c(C)noc1C	/	/	/	-13	2	/	/	/
CCO[C@@H]1OC(C(=O)Nc2ccccc2)=C[C@H](c2ccccc2)[C@H]1CCCO	8	-1	-2	1	10	8	/	/
COc1ccc(CCNC(=O)Nc2cc(F)c(F)cc2Cl)cc1OC	-7	0	1	-10	9	10	/	/
CCNC(=O)OC[C@H]1O[C@H](C#Cc2ccc(C(C)(C)C)cc2)C=C[C@H]1OC(C)=O	/	/	/	-10	0	/	/	/
CSc1ccccc1OCc1cc(C(=O)NC2CCc3ccccc32)no1 (centres undefined)	-3	2	64*	-6	1	-7	9.5*	8
N#CC1(NC(=O)CSc2nc3ccccc3o2)CCCCC1	-2	0	-2	-5	2	8	/	/
